# PMC8268672 (Bioorganic Chemistry, 2021)
# Read-outs that look alike come from different tables or passages of the source.
# Legend:
# Coxsackie virus B4 = experiment: CPE reduction assay in Vero cells; type: cell-based; details: Enterovirus B, read-out: Antiviral EC50, Coxsackie virus B4
# [1] = tested on: Klebsiella aerogenes (NCIM-2098); experiment: Agar disk diffusion, inhibition zone; type: cell-based; details: 100 µg/8 mm disc, triplicate, mean ± SD
# [2] = tested on: Staphylococcus aureus (ATCC 29213); experiment: MIC, broth microdilution; type: cell-based; details: ATCC29213, read-out: Minimum inhibitory concentration (MIC), SA
# Procedure, shortened: (§1)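 Antibacterial MICs by CLSI broth microdilution in Mueller-Hinton broth. Test compounds and standard drugs are serially diluted two-fold from 512 to 0.25. The bacterial broth culture is grown 2-6 h to a 0.5 McFarland turbidity, then adjusted with sterile solution to the final inoculum.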
# [3] = tested on: Candida albicans (NCIM 2087); experiment: MIC, broth microdilution; type: cell-based; details: NCIM2087, read-out: Minimum inhibitory concentration (MIC), CA
# Procedure, shortened: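 CLSI broth microdilution in Sabouraud liquid medium, with test compound two-fold serially diluted from 512 to 0.25. Fungal broth culture grown 24 h at 35 °C to 0.5 McFarland turbidity, then adjusted with sterile solution to a final […] inoculum. MIC expressed in µg/mL.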
# [4] = tested on: Aspergillus fumigatus (NCIM 2081); experiment: Agar disk diffusion, inhibition zone; type: cell-based; details: 100 µg/8 mm disc, triplicate, mean ± SD
# [5] = tested on: Klebsiella aerogenes (NCIM-2098); experiment: MIC, broth microdilution; type: cell-based; details: NCIM2098, read-out: Minimum inhibitory concentration (MIC), KA
# Procedure, shortened: as §1
# [6] = tested on: Madin Darby canine kidney (MDCK) cells; details: dog
# [7] = tested on: Aspergillus niger (NCIM 2191); experiment: MIC, broth microdilution; type: cell-based; details: NCIM2191, read-out: Minimum inhibitory concentration (MIC), AN
# Procedure, shortened: (§2)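 Antifungal MICs by CLSI broth microdilution in Sabouraud liquid medium. Test compounds and standard drugs are serially diluted two-fold from 512 to 0.25. The fungal broth culture is grown 24 h at 35 °C to a 0.5 McFarland turbidity, then adjusted with sterile solution to the final inoculum.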
# [8] = tested on: Influenza A/H3N2 A/HK/7/87; experiment: CPE reduction assay in MDCK cells; type: cell-based; details: Influenza A virus
# Adeno virus-2 = experiment: CPE reduction assay in HEL cells; type: cell-based; details: read-out: Antiviral EC50, Adeno virus-2
# [9] = tested on: Human embryonic lung (HEL) cells; details: HEL cell cultures; microscopically detectable alteration of normal cell morphology
# MT4 cells = details: MT4 cell cultures; colorimetric MTT cell viability assay
# [10] = tested on: Pseudomonas aeruginosa (MCCB 0035); experiment: MIC, broth microdilution; type: cell-based; details: read-out: Minimum inhibitory concentration (MIC), PA
# Procedure, shortened: (§3)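 Broth microdilution per CLSI in Mueller-Hinton broth, using two-fold serial dilutions of test compound and reference drugs from 512 to 0.25. Bacterial broth cultures were grown 2-6 h to 0.5 McFarland turbidity, then diluted with sterile solution to the final inoculum. MIC is reported in µg/mL.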
# [11] = tested on: Bacillus cereus (NCIM-2458); experiment: MIC, broth microdilution; type: cell-based; details: NCIM2458, read-out: Minimum inhibitory concentration (MIC), BC
# Procedure, shortened: as §3
# [12] = tested on: Cryptococcus neoformans (ATCC 9011); experiment: MIC, broth microdilution; type: cell-based; details: ATCC9011, read-out: Minimum inhibitory concentration (MIC), CN
# Procedure, shortened: as §2
# Punta Toro virus = experiment: CPE reduction assay in Vero cells; type: cell-based; details: read-out: Antiviral EC50, Punta Toro virus
# [13] = tested on: Influenza A/H1N1 A/Ned/378/05; experiment: CPE reduction assay in MDCK cells; type: cell-based; details: Influenza A virus
# Vaccinia virus = experiment: microbe, parasite or virus in culture; type: cell-based; details: Orthopoxvirus vaccinia, HEL, read-out: Antiviral EC50, Vaccinia virus
# [14] = tested on: Escherichia coli (ATCC 8739); experiment: Agar disk diffusion, inhibition zone; type: cell-based; details: 100 µg/8 mm disc, triplicate, mean ± SD
# Procedure, shortened: (§4)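 Agar disk diffusion on Mueller-Hinton agar plates seeded with a standard bacterial suspension. Test compound stock in DMSO, diluted with distilled water; 8 mm sterile filter-paper discs soaked in the solution. Ampicillin was the reference. Plates incubated at 35 °C for 24 h, in triplicate. Read-out is the average inhibition-zone diameter (mm) around each disc.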
# [15] = tested on: Escherichia coli (ATCC 8739); experiment: MIC, broth microdilution; type: cell-based; details: ATCC8739, read-out: Minimum inhibitory concentration (MIC), EC
# Procedure, shortened: as §3
# Sindbis virus = experiment: CPE reduction assay in Vero cells; type: cell-based; details: read-out: Antiviral EC50, Sindbis virus
# [16] = tested on: Staphylococcus aureus (ATCC 29213); experiment: Agar disk diffusion, inhibition zone; type: cell-based; details: 100 µg/8 mm disc, triplicate, mean ± SD
# Procedure, shortened: as §4
# [17] = tested on: Aspergillus fumigatus (NCIM 2081); experiment: MIC, broth microdilution; type: cell-based; details: NCIM2081, read-out: Minimum inhibitory concentration (MIC), AF
# Procedure, shortened: as §2
# Influenza B B/Ned/537/05 = experiment: CPE reduction assay in MDCK cells; type: cell-based; details: Influenza B virus, read-out: Antiviral EC50, Influenza B B/Ned/537/05, MTS
# [18] = tested on: Salmonella typhimurium (NCIM-2501); experiment: Agar disk diffusion, inhibition zone; type: cell-based; details: 100 µg/8 mm disc, triplicate, mean ± SD
# [19] = tested on: Cryptococcus neoformans (ATCC 9011); experiment: Agar disk diffusion, inhibition zone; type: cell-based; details: 100 µg/8 mm disc, triplicate, mean ± SD
# [20] = tested on: Candida albicans (NCIM 2087); experiment: Agar disk diffusion, inhibition zone; type: cell-based; details: 100 µg/8 mm disc, triplicate, mean ± SD
# [21] = tested on: Aspergillus niger (NCIM 2191); experiment: Agar disk diffusion, inhibition zone; type: cell-based; details: 100 µg/8 mm disc, triplicate, mean ± SD
# Procedure, shortened: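 For the fungal strain, discs soaked in test compound solution (DMSO stock diluted with distilled water) sat on seeded Mueller-Hinton agar. Clotrimazole was the reference. Incubation ran 48 h at 35 °C, in triplicate. Zone of growth inhibition recorded in mm as the mean diameter around each disc.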
# Reovirus-1 = experiment: CPE reduction assay in Vero cells; type: cell-based; details: read-out: Antiviral EC50, Reovirus-1
# [22] = tested on: Pseudomonas aeruginosa (MCCB 0035); experiment: Agar disk diffusion, inhibition zone; type: cell-based; details: 100 µg/8 mm disc, triplicate, mean ± SD
# Para-influenza-3 virus = experiment: CPE reduction assay in Vero cells; type: cell-based, Parainfluenza-3 virus; details: Vero, read-out: Antiviral EC50, Para-influenza-3 virus
# [23] = tested on: Streptococcus pneumonia (ATCC 49619); experiment: Agar disk diffusion, inhibition zone; type: cell-based; details: 100 µg/8 mm disc, triplicate, mean ± SD
# Human Coronavirus (229E) = experiment: CPE reduction assay in HEL cells; type: cell-based; details: read-out: Antiviral EC50, Human Coronavirus (229E)
# Yellow Fever virus = experiment: microbe, parasite or virus in culture; type: cell-based; details: Yellow fever virus, Vero, read-out: Antiviral EC50, Yellow Fever virus
# Vero cells = details: Vero cell cultures; microscopically detectable alteration of normal cell morphology
# [24] = tested on: Bacillus cereus (NCIM-2458); experiment: Agar disk diffusion, inhibition zone; type: cell-based; details: 100 µg/8 mm disc, triplicate, mean ± SD
# [25] = tested on: Lactobacillus casei (NCIM-2651); experiment: Agar disk diffusion, inhibition zone; type: cell-based; details: 100 µg/8 mm disc, triplicate, mean ± SD
# [26] = read-out: Antiviral EC50, Influenza A/H3N2 A/HK/7/87, MTS
# [27] = read-out: Antiviral EC50, Influenza A/H3N2 A/HK/7/87, visual CPE score
# [28] = read-out: Antiviral EC50, Influenza A/H1N1 A/Ned/378/05, MTS
# [29] = read-out: Antiviral EC50, Influenza A/H1N1 A/Ned/378/05, visual CPE score
SMILES,EC50 (Coxsackie virus B4) [µM],"Diameter of growth inhibition zone, KA [1] [mm]",MIC [2] [µg/mL],MIC [3] [µg/mL],"Diameter of growth inhibition zone, AF [4] [mm]",MIC [5] [µg/mL],"Cytotoxicity, Minimum cytotoxic conc. [6] [µM]",MIC [7] [µg/mL],"EC50 [8, 26] [µM]","EC50 [8, 27] [µM]",EC50 (Adeno virus-2) [µM],Minimum cytotoxic conc. [9] [µM],Minimum cytotoxic conc. (MT4 cells) [µM],MIC [10] [µg/mL],MIC [11] [µg/mL],MIC [12] [µg/mL],EC50 (Punta Toro virus) [µM],"EC50 [13, 28] [µM]","EC50 [13, 29] [µM]",EC50 (Vaccinia virus) [µM],other results
"Cc1ccc(S(=O)(=O)N2C(=O)CSC2c2ccc([N+](=O)[O-])cc2)cc1 (stereo not drawn) [5q, 3-[(4-Methylphenyl)sulfonyl]-2-(4-nitrophenyl)-1,3-thiazolidin-4-one]",> 100,12 ± 0.4,32,4,21 ± 0.63,32,>100,4,> 100,> 100,> 100,>100,>125,32,32,2,> 100,> 100,> 100,> 100,"Diameter of growth inhibition zone, EC [14]: 17 ± 1.2 mm; MIC [15]: 16 µg/mL; EC50 (Sindbis virus): > 100 µM; Diameter of growth inhibition zone, SA [16]: 18 ± 1.2 mm; MIC [17]: 4 µg/mL; EC50 (Influenza B B/Ned/537/05): > 100 µM; Diameter of growth inhibition zone, ST [18]: 10 ± 1.1 mm; Diameter of growth inhibition zone, CN [19]: 19 ± 1.3 mm; Diameter of growth inhibition zone, CA [20]: 23 ± 1.2 mm; Diameter of growth inhibition zone, AN [21]: 22 ± 0.46 mm; EC50 (Reovirus-1): > 100 µM; Diameter of growth inhibition zone, PA [22]: 18 ± 1.2 mm; EC50 (Para-influenza-3 virus): > 100 µM; Diameter of growth inhibition zone, SP [23]: 10 ± 0.45 mm; EC50 (Human Coronavirus (229E)): > 100 µM; EC50 (Yellow Fever virus): > 100 µM; Minimum cytotoxic conc. (Vero cells): >100 µM; Diameter of growth inhibition zone, BC [24]: 12 ± 0.6 mm; Diameter of growth inhibition zone, LC [25]: 14 ± 0.4 mm"
"Cc1ccc(S(=O)(=O)N2C(=O)CSC2c2cccc(Br)c2)cc1 (stereo not drawn) [5c, 2-(3-Bromophenyl)-3-[(4-methylphenyl)sulfonyl]-1,3-thiazolidin-4-one]",> 100,14 ± 0.6,32,32,11 ± 1.5,16,>100,32,> 100,> 100,> 100,>100,>125,16,32,64,> 100,> 100,> 100,> 100,"Diameter of growth inhibition zone, EC [14]: 19 ± 0.53 mm; MIC [15]: 16 µg/mL; EC50 (Sindbis virus): > 100 µM; Diameter of growth inhibition zone, SA [16]: 17 ± 1.2 mm; MIC [17]: 32 µg/mL; EC50 (Influenza B B/Ned/537/05): > 100 µM; Diameter of growth inhibition zone, ST [18]: 12 ± 0.32 mm; Diameter of growth inhibition zone, CN [19]: 7.5 ± 0.5 mm; Diameter of growth inhibition zone, CA [20]: 12.1 ± 0.9 mm; Diameter of growth inhibition zone, AN [21]: 12 ± 0.6 mm; EC50 (Reovirus-1): > 100 µM; Diameter of growth inhibition zone, PA [22]: 16 ± 1.5 mm; EC50 (Para-influenza-3 virus): > 100 µM; Diameter of growth inhibition zone, SP [23]: 10 ± 0.9 mm; EC50 (Human Coronavirus (229E)): > 100 µM; EC50 (Yellow Fever virus): > 100 µM; Minimum cytotoxic conc. (Vero cells): >100 µM; Diameter of growth inhibition zone, BC [24]: 12 ± 0.32 mm; Diameter of growth inhibition zone, LC [25]: 14 ± 0.43 mm"
